We go through eleven compounds from ChEMBL document CHEMBL2057105, “Effect of substitution at N″-position of N'-hydroxy-N-amino guanidines on tumor cell growth” (Bioorg Med Chem Lett, 2012).

The test concerns HL-60. The test is described as follows: Cytotoxicity against human HL60 cells after 72 hrs by trypan blue assay. The class given is functional, cell-based. The conditions noted are these: HL-60, 72 h. In a few lines:
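HL-60 cells in log phase, grown in RPMI 1640 with 10% heat-inactivated FCS, 1% L-glutamine and 1% penicillin–streptomycin (37 °C, 5% CO₂), seeded at 0.1 × 10^6/mL in flasks and exposed to increasing compound concentrations for 72 h at 37 °C. Viable cells counted electronically after trypan blue staining; IC50 as 50% growth inhibition; means SD of at least three experiments.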
By IC50 is commonly meant the concentration at which inhibition is half-maximal. A high value points to lower potency. The compound `CCCC/N=C(\NO)N/N=C/c1c2ccccc2cc2ccccc12` gave an IC50 of 21.1 µM. `O=C(N/C(=N/O)N/N=C/c1c2ccccc2cc2ccccc12)c1cc([N+](=O)[O-])cc([N+](=O)[O-])c1`: the midpoint of inhibition, the IC50, lay at 8 µM.

The compound `CC(C)/N=C(/NO)N/N=C/c1c2ccccc2cc2ccccc12` yielded an IC50 of 29.8 µM. Next, `ON/C(=N\Cc1ccccc1)N/N=C/c1c2ccccc2cc2ccccc12`: 19.3 µM; `CC/N=C(/NO)N/N=C/c1c2ccccc2cc2ccccc12`: 22.6 µM; `ON/C(=N\C1CCCCC1)N/N=C/c1c2ccccc2cc2ccccc12`: 21.1 µM. To `ON/C(=N\CCc1ccccc1)N/N=C/c1c2ccccc2cc2ccccc12` belongs 19.6 µM; to `CC(=O)N/C(=N/O)N/N=C/c1c2ccccc2cc2ccccc12`, 20 µM; to `O=C(N/C(=N/O)N/N=C/c1c2ccccc2cc2ccccc12)c1ccc([N+](=O)[O-])cc1`, 10 µM.

As for `CCC/N=C(/NO)N/N=C/c1c2ccccc2cc2ccccc12`, inhibition was half-maximal at 24.9 µM (IC50). Next, `C/N=C(/NO)N/N=C/c1c2ccccc2cc2ccccc12`: 32.9 µM.
